Measurements taken from ChEMBL document CHEMBL1146511, “Cytotoxic compounds from Mundulea chapelieri from the Madagascar Rainforest” (J Nat Prod, 2004).
≈ marks a conversion by molar mass, not a printed value.

System: A2780
Test: Cytotoxicity against human A2780 cells
Type: functional, cell-based
How it was run: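 A2780 human ovarian cancer cells; growth-inhibition assay run per an earlier published protocol, with actinomycin D as positive control; value is the concentration that inhibited growth by 50% (IC50).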

SMILES | IC50
CC1(C)C=Cc2c(c3c(c4c2O[C@H](c2ccccc2)CC4=O)OC(C)(C)C=C3)O1 | 33 µg/mL (≈ 85 µM)
CC1(C)C=Cc2c(c3c(c4c2O[C@H](c2ccccc2)[C@@H](O)C4=O)OC(C)(C)C=C3)O1 | 20 µg/mL (≈ 49.4 µM)
C=C[C@@]1(C)C[C@@H](OC(C)=O)[C@H](C(C)(C)O)C[C@@H]1C(=C)C | 17 µg/mL (≈ 60.6 µM)
COc1cc(OC)c2c(c1CC=C(C)C)O[C@H](c1ccccc1)CC2=O [CANDIDONE] | 23 µg/mL (≈ 65.3 µM)
CC(C)=CCc1c(O)c2c(c3c1OC(C)(C)C=C3)O[C@H](c1ccccc1)[C@@H](O)C2=O [ISOMUNDULINOL] | 18 µg/mL (≈ 44.3 µM)
CC(C)=CCc1c2c(c(O)c3c1O[C@H](c1ccccc1)[C@@H](O)C3=O)C=CC(C)(C)O2 [MUNDULINOL] | 25 µg/mL (≈ 61.5 µM)
COc1c(-c2coc3cc4c(cc3c2=O)CC(O)C(C)(C)O4)ccc2c1C=CC(C)(C)O2 (stereo unspecified) [MUNDULONE] | 13 µg/mL (≈ 29.9 µM)
COc1c(-c2coc3cc4c(cc3c2=O)C=CC(C)(C)O4)ccc2c1C=CC(C)(C)O2 [MUNETONE] | 20 µg/mL (≈ 48 µM)
C=C(C)[C@H]1Cc2c(ccc3c2O[C@@H]2COc4cc(OC)c(OC)cc4[C@]2(O)C3=O)O1 [ROTENOLONE] | 0.5 µg/mL (≈ 1.22 µM)
C=C(C)[C@H]1Cc2c(ccc3c2O[C@@H]2COc4cc(OC)c(OC)cc4[C@@H]2C3=O)O1 [ROTENONE] | 0.7 µg/mL (≈ 1.77 µM)
COc1cc2c(cc1OC)[C@]1(O)C(=O)c3ccc4c(c3O[C@@H]1CO2)C=CC(C)(C)O4 [TEPHROSIN] | 9.1 µg/mL (≈ 22.2 µM)
